# Tests used:
# [1] = folding enthalpy; higher = less favourable; fluorescence melt of hairpins on a sequencing array, two-state fit; conditions: sodium 0.088 M
# Outline: (§1)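 On a sequenced MiSeq flow cell, library hairpins with annealed Cy3 and quencher oligos were imaged for Cy3 fluorescence in 2.5 °C steps up to 60 °C, in 50 mM Na-HEPES pH 8.0, 25 mM NaCl. Normalisation used pre-quench Cy3 and control constructs. Bootstrapped two-state fits gave melting temperature and folding enthalpy, combined by inverse variance across four replicates and with fitted temperatures raised by 9.35 °C to match UV melts.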
# [2] = melting temperature; fluorescence melt of hairpins on a sequencing array, two-state fit, raised by 9.35 °C to match UV melts; conditions: sodium 0.088 M
# Outline: as §1
sequence,measurement,setting,value
GTTGACCGAAAGGTAAC (((.(((....)))))),folding enthalpy,[1],-16.4 kcal/mol
same,Tm,[2],38.1 °C
GTTGACGAAAGTCACAAC ((((((....)))..))),folding enthalpy,[1],-9.62 kcal/mol
same,Tm,[2],36.2 °C
GTTGACGAAAGTCTGAAC ((((((....)))..))),folding enthalpy,[1],-11.5 kcal/mol
same,Tm,[2],25.1 °C
GTTGACGGAAACATCAAC (((((.(....).))))),folding enthalpy,[1],-31.8 kcal/mol
same,Tm,[2],37.2 °C
GTTGACGGAAACGTCAGC (.(((((....))))).),folding enthalpy,[1],-22 kcal/mol
same,Tm,[2],52.5 °C
GTTGAGGGAAACCCCAAC ((((.((....)).)))),folding enthalpy,[1],-26.1 kcal/mol
same,Tm,[2],43.3 °C
GTTGAGTCGAAAGACAAC (((..(((....)))))),folding enthalpy,[1],-14.6 kcal/mol
same,Tm,[2],31 °C
GTTGATCCGAAAGGAAAC (((..(((....)))))),folding enthalpy,[1],-20.8 kcal/mol
same,Tm,[2],27.6 °C
GTTGATCGAAAGATAAC (((.(((....)))))),folding enthalpy,[1],-13.3 kcal/mol
same,Tm,[2],28.9 °C
GTTGATCGAAAGATTAAC (((.(((....))).))),folding enthalpy,[1],-30.6 kcal/mol
same,Tm,[2],44.8 °C
GTTGATGCGAAAGCAAAC (((..(((....)))))),folding enthalpy,[1],-13.8 kcal/mol
same,Tm,[2],37.1 °C
GTTGATGGAAACATCAAC (((((((....))))))),folding enthalpy,[1],-46.2 kcal/mol
same,Tm,[2],57.7 °C
GTTGATGGAAACATCAGC (.(((((....))))).),folding enthalpy,[1],-25 kcal/mol
same,Tm,[2],46.5 °C
GTTGATGGAAACATTAAC (((.(((....))).))),folding enthalpy,[1],-34.1 kcal/mol
same,Tm,[2],37.5 °C
GTTGCACGAAAGTGAAC (((.(((....)))))),folding enthalpy,[1],-14.1 kcal/mol
same,Tm,[2],39.2 °C
GTTGCAGGAAACTGCGAC ((.((((....)))).)),folding enthalpy,[1],-28 kcal/mol
same,Tm,[2],53.9 °C
GTTGCCACGAAAGTGAAC (((..(((....)))))),folding enthalpy,[1],-11.8 kcal/mol
same,Tm,[2],30.6 °C
GTTGCCGAAAGGCCAAAC ((((((....)))..))),folding enthalpy,[1],-10.3 kcal/mol
same,Tm,[2],26.9 °C
GTTGCCGAAAGGCGAAAC ((((((....)))..))),folding enthalpy,[1],-9.33 kcal/mol
same,Tm,[2],33.2 °C
GTTGCCGAAAGGCGCAAC ((((((....)))..))),folding enthalpy,[1],-8.82 kcal/mol
same,Tm,[2],31.9 °C
GTTGCCTCGAAAGAGAAC (((..(((....)))))),folding enthalpy,[1],-12.1 kcal/mol
same,Tm,[2],25.4 °C
GTTGCGACGAAAGTCAAC (((..(((....)))))),folding enthalpy,[1],-16.8 kcal/mol
same,Tm,[2],33.5 °C
GTTGCGCGAAAGCGAAC (((.(((....)))))),folding enthalpy,[1],-13.4 kcal/mol
same,Tm,[2],45.5 °C
GTTGCGCGAAAGCGGAAC (((.(((....))).))),folding enthalpy,[1],-30.9 kcal/mol
same,Tm,[2],67.6 °C
GTTGCGGGAAACCGTGAC ((..(((....)))..)),folding enthalpy,[1],-20.2 kcal/mol
same,Tm,[2],45.2 °C
GTTGCGGGAAACTGCAGC (.(((.(....).))).),folding enthalpy,[1],-15.8 kcal/mol
same,Tm,[2],45 °C
GTTGCTGAAAAGCAAC ((((((....)))))),folding enthalpy,[1],-32.8 kcal/mol
same,Tm,[2],66 °C
GTTGCTGCGAAAGCAAAC (((..(((....)))))),folding enthalpy,[1],-14.3 kcal/mol
same,Tm,[2],37.8 °C
GTTGCTGGAAACAGCAGC (.(((((....))))).),folding enthalpy,[1],-26.3 kcal/mol
same,Tm,[2],54.5 °C
GTTGCTGGAAACAGTAAC (((.(((....))).))),folding enthalpy,[1],-29 kcal/mol
same,Tm,[2],47 °C
GTTGCTGGAAACGGCAAC (((((.(....).))))),folding enthalpy,[1],-43.6 kcal/mol
same,Tm,[2],55.2 °C
GTTGGACGAAAGTCAAAC (((.(((....))).))),folding enthalpy,[1],-26.9 kcal/mol
same,Tm,[2],50.9 °C
GTTGGACGAAAGTCTAAC (((.(((....))).))),folding enthalpy,[1],-26.3 kcal/mol
same,Tm,[2],51.4 °C
GTTGGAGAAATCCAAC ((((((....)))))),folding enthalpy,[1],-32 kcal/mol
same,Tm,[2],52 °C
GTTGGCCGAAAGGCGAAC (((.(((....))).))),folding enthalpy,[1],-26.6 kcal/mol
same,Tm,[2],57.4 °C
GTTGGCGAAAGCCGGAAC ((((((....)))..))),folding enthalpy,[1],-7.97 kcal/mol
same,Tm,[2],27.8 °C
GTTGGCGGAAACGCTAGC (.(.(((....))).).),folding enthalpy,[1],-13.2 kcal/mol
same,Tm,[2],34.5 °C
GTTGGGGGAAACCCCGAC ((.((((....)))).)),folding enthalpy,[1],-24.2 kcal/mol
same,Tm,[2],56.6 °C
GTTGGGGGAAACCCTAGC (.(.(((....))).).),folding enthalpy,[1],-9.75 kcal/mol
same,Tm,[2],24.6 °C
GTTGGGGGAAACCTCAAC ((((.((....)).)))),folding enthalpy,[1],-32 kcal/mol
same,Tm,[2],47.8 °C
GTTGGGGGAAACCTCAGC (.((.((....)).)).),folding enthalpy,[1],-17.4 kcal/mol
same,Tm,[2],31 °C
GTTGGTGGAAACACTGAC ((..(((....)))..)),folding enthalpy,[1],-15.9 kcal/mol
same,Tm,[2],34.8 °C
GTTGGTGGAAACGTCAAC ((((..(....)..)))),folding enthalpy,[1],-16.1 kcal/mol
same,Tm,[2],33.5 °C
GTTGTACCGAAAGGTAAC (((..(((....)))))),folding enthalpy,[1],-23.7 kcal/mol
same,Tm,[2],47.4 °C
GTTGTACGAAAGTAAAC (((.(((....)))))),folding enthalpy,[1],-21.9 kcal/mol
same,Tm,[2],39.7 °C
GTTGTACGAAAGTAGAAC (((.(((....))).))),folding enthalpy,[1],-30.1 kcal/mol
same,Tm,[2],44 °C
GTTGTATCGAAAGATAAC (((..(((....)))))),folding enthalpy,[1],-27.3 kcal/mol
same,Tm,[2],37.1 °C
GTTGTCGAAAGACAAAAC ((((((....)))..))),folding enthalpy,[1],-13.6 kcal/mol
same,Tm,[2],36.9 °C
GTTGTCGAAAGACAAC ((((((....)))))),folding enthalpy,[1],-27.7 kcal/mol
same,Tm,[2],67.5 °C
GTTGTCGAAAGACATAAC ((((((....)))..))),folding enthalpy,[1],-13.3 kcal/mol
same,Tm,[2],32.6 °C
GTTGTCGAAAGACTGAAC ((((((....)))..))),folding enthalpy,[1],-11.3 kcal/mol
same,Tm,[2],30.7 °C
GTTGTCGGAAACAACAAC (((((.(....).))))),folding enthalpy,[1],-23.4 kcal/mol
same,Tm,[2],40.2 °C
GTTGTCTCGAAAGAGAAC (((..(((....)))))),folding enthalpy,[1],-22.2 kcal/mol
same,Tm,[2],46.1 °C
GTTGTGACGAAAGTCAAC (((..(((....)))))),folding enthalpy,[1],-21.6 kcal/mol
same,Tm,[2],49.7 °C
GTTGTGTCGAAAGACAAC (((..(((....)))))),folding enthalpy,[1],-24.9 kcal/mol
same,Tm,[2],51.1 °C
GTTGTTGGAAACAATAGC (.(.(((....))).).),folding enthalpy,[1],-11.9 kcal/mol
same,Tm,[2],31.2 °C
GTTGTTGGAAACAATGAC ((..(((....)))..)),folding enthalpy,[1],-13.9 kcal/mol
same,Tm,[2],38.5 °C
GTTTAACGAAAGTTTAAC (((.(((....))).))),folding enthalpy,[1],-23.4 kcal/mol
same,Tm,[2],36.2 °C
GTTTAAGGAAACTTAAAC (((((((....))))))),folding enthalpy,[1],-40.6 kcal/mol
same,Tm,[2],46.5 °C
GTTTACCGAAAGGTAAC (((.(((....)))))),folding enthalpy,[1],-12.7 kcal/mol
same,Tm,[2],44.2 °C
GTTTACGAAAGTAGAAC ((((((....))).))),folding enthalpy,[1],-11.3 kcal/mol
same,Tm,[2],27.2 °C
GTTTACGGAAACGCAAAC ((((.((....)).)))),folding enthalpy,[1],-27.7 kcal/mol
same,Tm,[2],37.3 °C
GTTTACGGAAACGTAAGC (.(((((....))))).),folding enthalpy,[1],-22.4 kcal/mol
same,Tm,[2],41.5 °C
GTTTAGAAATAAAC (((((....))))),folding enthalpy,[1],-9.32 kcal/mol
same,Tm,[2],28.4 °C
GTTTCACGAAAGTGCAAC (((.(((....))).))),folding enthalpy,[1],-26.9 kcal/mol
same,Tm,[2],41.1 °C
GTTTCCGAAAGGAAAAAC ((((((....)))..))),folding enthalpy,[1],-15.1 kcal/mol
same,Tm,[2],36.8 °C
GTTTCCGAAAGGAAGAAC ((((((....)))..))),folding enthalpy,[1],-11.1 kcal/mol
same,Tm,[2],30.9 °C
GTTTCCGAAAGGAGAAAC ((((((....)))..))),folding enthalpy,[1],-16.8 kcal/mol
same,Tm,[2],32.5 °C
GTTTCCGAAAGGAGTAAC ((((((....)))..))),folding enthalpy,[1],-12.6 kcal/mol
same,Tm,[2],28.8 °C
GTTTCCGAAAGGATTAAC ((((((....)))..))),folding enthalpy,[1],-11.6 kcal/mol
same,Tm,[2],28.6 °C
GTTTCCGGAAACAGAAAC (((((.(....).))))),folding enthalpy,[1],-13.2 kcal/mol
same,Tm,[2],35.1 °C
GTTTCCGGAAACGGAAGC (.(((((....))))).),folding enthalpy,[1],-16.7 kcal/mol
same,Tm,[2],49.3 °C
GTTTCGGGAAACCGAGAC ((.((((....)))).)),folding enthalpy,[1],-21.4 kcal/mol
same,Tm,[2],47.3 °C
GTTTCGGGAAACTGAAAC (((((.(....).))))),folding enthalpy,[1],-27.5 kcal/mol
same,Tm,[2],46.9 °C
GTTTCTGGAAACAGAAAC (((((((....))))))),folding enthalpy,[1],-43.3 kcal/mol
same,Tm,[2],55.1 °C
GTTTCTGGAAACAGAAGC (.(((((....))))).),folding enthalpy,[1],-26.3 kcal/mol
same,Tm,[2],39.5 °C
GTTTCTGGAAACAGAGAC ((.((((....)))).)),folding enthalpy,[1],-26.9 kcal/mol
same,Tm,[2],37.2 °C
GTTTGACGAAAGTCCAAC (((.(((....))).))),folding enthalpy,[1],-20.6 kcal/mol
same,Tm,[2],40.5 °C
GTTTGACGAAAGTCTAAC (((.(((....))).))),folding enthalpy,[1],-25 kcal/mol
same,Tm,[2],47.7 °C
GTTTGAGGAAACTTGAAC (((..((....))..))),folding enthalpy,[1],-17.3 kcal/mol
same,Tm,[2],33.1 °C
GTTTGCCCGAAAGGGAAC (((..(((....)))))),folding enthalpy,[1],-11.3 kcal/mol
same,Tm,[2],32.5 °C
GTTTGCGAAAGCAAAAC ((((((....))).))),folding enthalpy,[1],-17.4 kcal/mol
same,Tm,[2],52.6 °C
GTTTGCGAAAGCAAGAAC ((((((....)))..))),folding enthalpy,[1],-10 kcal/mol
same,Tm,[2],36.7 °C
GTTTGCGAAAGCATAAC ((((((....))).))),folding enthalpy,[1],-17.3 kcal/mol
same,Tm,[2],43 °C
GTTTGCGGAAACGTAGAC ((.(.((....)).).)),folding enthalpy,[1],-20.5 kcal/mol
same,Tm,[2],30.7 °C
GTTTGCTCGAAAGAGAAC (((..(((....)))))),folding enthalpy,[1],-14.7 kcal/mol
same,Tm,[2],27 °C
GTTTGGCGAAAGCCGAAC (((.(((....))).))),folding enthalpy,[1],-20.6 kcal/mol
same,Tm,[2],58.8 °C
GTTTGGGGAAACCCAAAC (((((((....))))))),folding enthalpy,[1],-42.3 kcal/mol
same,Tm,[2],59 °C
GTTTGGGGAAACCCAAGC (.(((((....))))).),folding enthalpy,[1],-21.9 kcal/mol
same,Tm,[2],43.5 °C
GTTTGGTCGAAAGACAAC (((..(((....)))))),folding enthalpy,[1],-13.2 kcal/mol
same,Tm,[2],31.4 °C
GTTTGTACGAAAGTAAAC (((..(((....)))))),folding enthalpy,[1],-24.3 kcal/mol
same,Tm,[2],32.8 °C
